≈ marks a conversion by molar mass, not a printed value.
Experiments:
Onchocerca ochengi [1] = experiment: (§1) WHO-TDR: Onchocerciasis; format: functional; parameters: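 at 12.5 µM on microfilariae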
Outline: (§2)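 Values are reported as percent inhibition and as IC50. They come from a whole-organism screen of a 10,000-compound diverse Life Chemicals library against microfilariae of Onchocerca ochengi or Onchocerca lienalis. The screen followed previously published standard procedures, with reference drugs as positive controls.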

Plasmodium falciparum K1 = experiment: WHO-TDR: Malaria; format: functional, organism-based, Homo sapiens; conditions: Erythrocyte
Outline: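 Following previously published standard procedures, with a reference drug serving as positive control, compounds were tested on the Plasmodium falciparum K1 strain inside human red blood cells. The 10,000-compound diverse set came from Life Chemicals after filtering for drug-likeness and reactive groups. Potency against the parasite appears as IC50.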

Leishmania infantum = experiment: WHO-TDR: Leishmaniasis; format: functional, organism-based, Mus musculus; conditions: Macrophage
Outline: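 Following previously published standard procedures, a whole-organism screen was run on Leishmania infantum MHOM/MA(BE)/67 amastigotes within murine peritoneal macrophages, with a reference drug as positive control. The 10,000 compounds tested formed a diverse Life Chemicals library filtered for drug-likeness and reactive groups. Potency against the parasite is reported as IC50.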

Schistosoma mansoni = experiment: WHO-TDR: Schistosomiasis; format: functional; parameters: concentration or dose not given beside the values
Outline: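 Values are reported as percent inhibition and IC50. They come from a whole-organism screen of a 10,000-compound diverse Life Chemicals library against larval and/or adult worms of Schistosoma mansoni, Puerto Rican strain. The library had been filtered for drug-likeness and reactive groups.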

[2] = tested on: Trypanosoma brucei brucei; experiment: WHO-TDR: Human African Trypanosomiasis (HAT); format: functional, organism-based; conditions: Squib-427
Outline: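 Bloodstream forms of the Trypanosoma brucei Squib 427 strain were tested in a whole-organism screen with a diverse library from Life Chemicals of 10,000 compounds. Before screening, the library was filtered for drug-likeness and for reactive groups. The assay used previously published standard procedures and included reference drugs as positive controls. Potency against the parasite is expressed as IC50.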

Onchocerca ochengi [3] = experiment: as §1; format: functional; parameters: concentration or dose not given beside the values; outline: as §2; remark: listed apart in the source
[4] = WHO-TDR: Cytotoxicity; format: toxicity, cell-based; conditions: human, MRC5 cells
Trypanosoma cruzi = experiment: WHO-TDR: Chagas disease; format: functional, organism-based, Homo sapiens; conditions: MRC5
Outline: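 Intracellular amastigotes of the Trypanosoma cruzi Tulahuen CL2 beta-galactosidase strain, grown in MRC-5SV2 human lung fibroblast host cells, were tested in a whole-organism screen. The compounds came from a 10,000-member diverse Life Chemicals library that had been filtered for drug-likeness and reactive groups. Previously published standard procedures were followed, with a reference drug as positive control, and potency is reported as IC50.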

SMILES | IC50 (Plasmodium falciparum K1) [µg/mL] | IC50 (Leishmania infantum) [µg/mL] | IC50 [2] [µg/mL] | % Inhibition (Onchocerca ochengi [1]) [%] | % Inhibition (Schistosoma mansoni) [%] | % Inhibition (Onchocerca ochengi [3]) [%] | IC50 [4] [µg/mL] | IC50 (Trypanosoma cruzi) [µg/mL]
O=C(Cn1c(=O)n(Cc2cccs2)c(=O)c2ncccc21)OCc1ccccc1 | > 12.2 | > 12.2 | > 12.2 | 100 | 0 | 0 | > 12.2 | > 12.2
COc1ccc(Cl)cc1C(=O)Nc1cc(C)nn1-c1nc2c(c(=O)[nH]1)CCC2 | > 12 | 6.21 (≈ 15.5 µM) | 0.388 (≈ 0.97 µM) | 0 | 50 | 0 | 0.685 (≈ 1.71 µM) | 0.361 (≈ 0.902 µM)
O=C(CSc1nc(CC(=O)N2CCN(c3ccccc3F)CC2)cs1)Nc1ccc(F)cc1 | > 14.7 | > 14.7 | > 14.7 | 100 | 0 | 0 | > 14.7 | > 14.7
O=C(Nc1nc2c(s1)CCCC2C(=O)NCCC1=CCCCC1)c1ccccc1 (stereo not given) | 2.13 (≈ 5.19 µM) | > 12.3 | 2.56 (≈ 6.26 µM) | 100 | 0 | 0 | > 12.3 | 3.45 (≈ 8.42 µM)
Cc1ccc(C)c(C(=O)Nc2ccc3c(c2)CCC(=O)N3Cc2ccccc2)c1 | > 11.5 | > 11.5 | 0.416 (≈ 1.08 µM) | 75 | 0 | 0 | > 11.5 | > 11.5
CCSc1nnc(-c2ccccc2)c2sc(C)nc12 | 1.39 (≈ 4.82 µM) | 2.79 (≈ 9.71 µM) | 0.146 (≈ 0.508 µM) | 100 | 0 | 0 | 4.9 (≈ 17 µM) | 0.259 (≈ 0.901 µM)
CCN(CC)CCN(C(=O)Cc1ccc2c(c1)OCO2)c1nc2c(C)c(C)ccc2s1 | 8.03 (≈ 18.3 µM) | > 14.3 | 0.452 (≈ 1.03 µM) | 0 | 0 | 0 | > 14.3 | 9.51 (≈ 21.6 µM)
CC(C)CCN1C(=O)CCc2cc(NC(=O)c3cccc(Br)c3)ccc21 | > 12.5 | > 12.5 | 3.5 (≈ 8.42 µM) | 100 | 0 | 0 | > 12.5 | 3.35 (≈ 8.08 µM)

Further lines, with some results ahead:

IC50 (Plasmodium falciparum K1) [µg/mL] | IC50 (Leishmania infantum) [µg/mL] | IC50 [2] [µg/mL] | SMILES | % Inhibition (Onchocerca ochengi [1]) [%] | % Inhibition (Schistosoma mansoni) [%] | % Inhibition (Onchocerca ochengi [3]) [%] | IC50 [4] [µg/mL] | IC50 (Trypanosoma cruzi) [µg/mL]
7.08 (≈ 18.7 µM) | > 11.4 | 3.82 (≈ 10.1 µM) | CN(C)C(CNS(=O)(=O)c1cc(Cl)ccc1Cl)c1ccsc1 (stereo not given) | 100 | 0 | 0 | > 11.4 | > 11.4
> 10.8 | > 10.8 | > 10.8 | O=S(=O)(Nc1nc2c(Cl)cccc2s1)c1ccc(Cl)cc1 | 100 | 0 | 0 | > 10.8 | 10.2 (≈ 28.4 µM)
> 12.2 | > 12.2 | 5.79 (≈ 14.2 µM) | Cc1ccc(S(=O)(=O)N2CCCCC2CC(=O)Nc2ccc(Cl)cc2)cc1 (stereo not given) | 0 | 0 | 0 | > 12.2 | 0.421 (≈ 1.03 µM)
> 13.1 | > 13.1 | 4.24 (≈ 9.71 µM) | O=C(CC1CCCCN1S(=O)(=O)c1ccc(Cl)cc1)Nc1ccc2c(c1)OCO2 (stereo not given) | 0 | 0 | 0 | > 13.1 | 0.789 (≈ 1.81 µM)
> 12.6 | 4.09 (≈ 9.71 µM) | 4.04 (≈ 9.6 µM) | C=CCN1C(=O)C(C)(C)COc2cc(NS(=O)(=O)c3ccccc3Cl)ccc21 | 100 | 0 | 0 | > 12.6 | 4.05 (≈ 9.61 µM)
> 12.1 | > 12.1 | > 12.1 | COc1ccc(CCNC(=O)NCC2CC(=O)N(c3ccc(Cl)cc3)C2)cc1 (stereo not given) | 100 | 0 | 75 | > 12.1 | 6.28 (≈ 15.6 µM)
7.34 (≈ 18.3 µM) | > 12 | 3.89 (≈ 9.71 µM) | CC(C)CCN1C(=O)CCc2cc(NC(=O)COc3ccc(Cl)cc3)ccc21 | 100 | 0 | 0 | > 12 | 3.45 (≈ 8.61 µM)

Source: ChEMBL document CHEMBL2093137, “WHO-TDR NTD Screening”
